Here are results for 33 molecules from ChEMBL document CHEMBL4304821, “Synthesis and structure-activity relationship of nitrile-based cruzain inhibitors incorporating a trifluoroethylamine-based P2 amide replacement” (Bioorg Med Chem, 2019).

Each structure is given as a SMILES string. Active and inactive are the calls of the source. No cut-off for these calls is given here.

What is called Ki is a dissociation constant, usually derived from enzyme kinetics or from competition with a known ligand. Usually EC50 stands for the concentration giving half of the maximal effect. Usually CC50 stands for the concentration at which the toxic effect on the cells reaches its halfway point.

In data set [1] the target is T1, Cruzipain (Trypanosoma cruzi, UniProt P25779). Nature of the data set: Inhibition of Trypanosoma cruzi cruzain using Z-Phe-Arg-7-amido-4-methylcoumarin as substrate preincubated for 2 mins followed by susbtrate addition by fluorescence based analysis. The method in brief: (§1)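 Recombinant cruzain was the catalytic domain of cruzipain without the C-terminal extension, used at 0.15 nM. The assay ran at 37 °C in 100 mM acetate buffer pH 5.5 with 300 mM NaCl, 5 mM DTT, 5% v/v DMSO and 0.01% Triton X-100. Hydrolysis of Z-Phe-Arg-AMC was followed as rate by fluorescence (ex 355/em 460 nm).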
T1 sequence (P25779 whole entry, the tested form may be a part): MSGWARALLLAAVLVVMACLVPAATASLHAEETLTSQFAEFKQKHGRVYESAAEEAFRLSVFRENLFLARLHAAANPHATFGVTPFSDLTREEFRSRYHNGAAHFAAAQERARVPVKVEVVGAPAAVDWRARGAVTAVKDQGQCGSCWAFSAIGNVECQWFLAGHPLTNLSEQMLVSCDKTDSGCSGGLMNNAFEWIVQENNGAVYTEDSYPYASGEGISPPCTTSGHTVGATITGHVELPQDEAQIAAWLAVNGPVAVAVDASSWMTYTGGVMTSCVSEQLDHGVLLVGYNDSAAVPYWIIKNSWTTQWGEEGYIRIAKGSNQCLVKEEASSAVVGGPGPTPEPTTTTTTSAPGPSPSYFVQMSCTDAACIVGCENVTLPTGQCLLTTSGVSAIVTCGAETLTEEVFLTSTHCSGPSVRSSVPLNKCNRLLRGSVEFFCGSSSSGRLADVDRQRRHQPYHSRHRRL

In a further data set the test system is Trypanosoma cruzi. Nature of the data set: Antitrypanosomal activity against Trypanosoma cruzi Y strain amastigotes infected in human U2OS cells assessed as parasite growth inhibition after 72 hrs post infection by DRAQ5 staining based analysis. The class given is functional, organism-based. The method in brief: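 U2OS cells were seeded at 700/well in high DMEM and held 24 h at 37 °C/5% CO2. They were infected with T. cruzi Y strain trypomastigotes from LLC-MK2 cultures at 4 parasites per host cell. Compounds were added on day 3 as 17 points of 2-fold dilution from 100 µM (1% DMSO final), with 96 h exposure. Cells were PFA-fixed, Draq5-stained and imaged. Infection ratio was normalized to infected DMSO and non-infected controls, and EC50 came from a sigmoidal fit. Two independent experiments were run.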

For another data set, the target named is Procathepsin L (Homo sapiens, UniProt P07711). The data set can be described thus: Inhibition of Cathepsin L (unknown origin) using Z-Phe-Arg-7-amido-4-methylcoumarin as substrate preincubated for 2 mins followed by susbtrate addition by fluorescence based analysis. In outline:
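Cathepsin L was used at 0.30 nM, at 37 °C in 100 mM acetate buffer pH 5.5 with 300 mM NaCl, 1 mM DTT, 1 mM EDTA, 5% v/v DMSO and 0.01% Triton X-100. Z-Phe-Arg-AMC hydrolysis rate was monitored by fluorescence (ex 355/em 460 nm).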

Data set [2] can be described thus: Lipophilicity, log Kw of compound by HPLC analysis. The class given is physicochemical.
The target in data set [3] is Cruzipain (Trypanosoma cruzi) (UniProt P25779). The data set can be described thus: Inhibition of Trypanosoma cruzi cruzain assessed as initial velocity using Z-Phe-Arg-7-amido-4-methylcoumarin as substrate preincubated for 2 mins followed by susbtrate addition by fluorescence based analysis. In outline:
as §1

Data set [4] concerns the target T1, Cruzipain. Nature of the data set: Inhibition of Trypanosoma cruzi cruzain assessed as inhibitor constant using Z-Phe-Arg-7-amido-4-methylcoumarin as substrate preincubated for 2 mins followed by susbtrate addition by fluorescence based analysis. The method in brief: as §1
Data set [5] is described as follows: Cytotoxicity in human U2OS cells assessed as reduction in cell viability after […] by DRAQ5 staining based analysis. In outline:
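Infected U2OS cells (Y strain, 4 parasites/cell) were exposed to 17 2-fold concentrations starting at 100 µM in 1% DMSO. Exposure was 96 h. Wells were PFA-fixed, Draq5-stained and imaged at 20X to count host cells. CC50 is the concentration that lowers the cell ratio to 0.5 versus the mean cell number in DMSO negative-control wells. Duplicate independent experiments.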

Chain of Cruzipain (Trypanosoma cruzi) (P25779 123-467 limits assumed): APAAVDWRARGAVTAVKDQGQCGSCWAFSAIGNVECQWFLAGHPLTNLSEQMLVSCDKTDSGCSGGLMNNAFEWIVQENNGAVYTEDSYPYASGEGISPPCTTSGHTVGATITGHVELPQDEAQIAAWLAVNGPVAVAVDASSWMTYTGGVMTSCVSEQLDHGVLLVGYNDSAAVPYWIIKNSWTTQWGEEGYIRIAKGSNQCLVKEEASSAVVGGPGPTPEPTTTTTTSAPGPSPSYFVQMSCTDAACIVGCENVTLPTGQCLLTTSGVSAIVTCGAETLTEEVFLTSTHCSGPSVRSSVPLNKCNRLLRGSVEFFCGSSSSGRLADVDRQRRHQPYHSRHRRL
Chain of Procathepsin L (P07711 whole entry): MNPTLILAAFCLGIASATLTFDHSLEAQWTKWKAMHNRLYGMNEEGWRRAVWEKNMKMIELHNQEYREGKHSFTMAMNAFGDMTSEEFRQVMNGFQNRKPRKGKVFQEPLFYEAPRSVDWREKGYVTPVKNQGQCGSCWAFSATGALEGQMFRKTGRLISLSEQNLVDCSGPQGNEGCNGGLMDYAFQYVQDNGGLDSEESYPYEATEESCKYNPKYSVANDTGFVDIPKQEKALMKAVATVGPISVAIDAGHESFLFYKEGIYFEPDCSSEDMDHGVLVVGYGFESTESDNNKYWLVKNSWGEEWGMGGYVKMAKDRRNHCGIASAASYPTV

Consider `CC(C)C[C@H](N[C@@H](c1ccc(-c2ccccc2)cc1)C(F)(F)F)C(=O)N[C@H](C#N)Cc1ccccc1`, for which the inhibition constant Ki is 0.000631 µM at Cruzipain [1] and 1.58 µM at Procathepsin L. The outcome in the data set with Trypanosoma cruzi was inactive. Also, the logKw in data set [2] stood at 3.2. The V0 in data set [3] stood at 3.22 RFU/s.
As to `CC(C)C[C@H](NC(=O)c1ccccc1)C(=O)NC1(C#N)CC1`, the Ki was 0.0501 µM on Cruzipain [1] and 0.02 µM at Procathepsin L. Moreover, the result with Trypanosoma cruzi was inactive.
In the case of `COc1ccc(C[C@H](N[C@H](c2ccccc2)C(F)(F)F)C(=O)O)cc1`, the Ki on Cruzipain [4] stood at 0.36 µM. Further, the V0 in data set [3] was determined as 5.2 RFU/s.
Consider `CC(C)C[C@H](N[C@@H](c1ccc(-c2ccccc2)cc1)C(F)(F)F)C(=O)NC1(C#N)CC1`, for which the Ki was 0.00794 µM at Cruzipain [1] and 0.794 µM on Procathepsin L. The result in the data set on Trypanosoma cruzi was inactive. Moreover, in data set [2], the logKw was determined as 2.6. The V0 in data set [3] is 3.85 RFU/s.
As to `CC(C)(F)C[C@H](N[C@@H](c1ccc(-c2ccc(S(C)(=O)=O)cc2)cc1)C(F)(F)F)C(=O)NC1(C#N)CC1` [ODANACATIB], the outcome in the data set with Trypanosoma cruzi was inactive. Further, the Ki on Procathepsin L was 1.26 µM. This molecule also yielded a logKw in data set [2] of 2.
For `CC(C)C[C@H](N[C@H](c1ccccc1)C(F)(F)F)C(=O)N[C@H](C#N)Cc1ccccc1`, the Ki at Cruzipain [1] is 0.398 µM; at Procathepsin L, 0.251 µM. In the data set with Trypanosoma cruzi, the outcome was inactive. Also, the logKw in data set [2] was 2.2. Further, the V0 in data set [3] was determined as 2.71 RFU/s.
Regarding `N#C[C@H](Cc1ccccc1)NC(=O)[C@H](Cc1ccccc1)N[C@H](c1ccc(-c2ccccc2)cc1)C(F)(F)F`, the inhibitory constant (Ki) at Cruzipain [1] is greater than 10 µM. Further, the result with Trypanosoma cruzi was inactive.
With `N#CC1(NC(=O)[C@H](Cc2ccccc2)N[C@H](c2ccccc2)C(F)(F)F)CC1`, in the data set with Trypanosoma cruzi, the result was inactive. Moreover, the logKw in data set [2] came to 1.4. For the same molecule, in data set [3], the V0 is 3.53 RFU/s.
As for `CC(C)C[C@H](N[C@H](c1ccccc1)C(F)(F)F)C(=O)NC1(C#N)CC1`, the Ki was 0.2 µM on Cruzipain [1] and 0.143 µM at Cruzipain [4]. Besides, the outcome in the data set on Trypanosoma cruzi was inactive. The molecule further returned a logKw in data set [2] of 1.1. In data set [3], the V0 was 3.75 RFU/s.
In the case of `O=C(O)[C@H](Cc1c[nH]c2ccccc12)N[C@@H](c1cccc(Cl)c1)C(F)(F)F`, the Ki at Cruzipain [4] was determined as 0.142 µM. Moreover, the V0 in data set [3] is 2.66 RFU/s.
`N#CC1(NC(=O)[C@H](Cc2ccccc2)N[C@@H](c2cccc(Cl)c2)C(F)(F)F)CC1`: at Cruzipain [4], the inhibitory constant (Ki) is 0.00401 µM. Further, in data set [3], the V0 turned out to be 3.65 RFU/s.
With `CC(C)C[C@H](NC(=O)c1ccccc1)C(=O)N[C@H](C#N)Cc1ccccc1`, the Ki at Cruzipain [1] is 0.0501 µM; at Procathepsin L, 0.0631 µM. Also, the result in the data set with Trypanosoma cruzi was inactive.
Regarding `CC(C)C[C@H](N[C@H](c1ccc(-c2ccccc2)cc1)C(F)(F)F)C(=O)NC1(C#N)CC1`, the inhibition constant (Ki) at Cruzipain [1] was 0.0631 µM; on Procathepsin L, 0.631 µM. In addition, in the data set with Trypanosoma cruzi, the result was inactive. The molecule further gave a logKw in data set [2] of 2.8.
With `N#CC1(NC(=O)[C@@H](Cc2c[nH]c3ccccc23)N[C@@H](c2ccccc2)C(F)(F)F)CC1`, the Ki at Cruzipain [1] is greater than 10 µM; on Procathepsin L it was 1.26 µM. Moreover, in the data set with Trypanosoma cruzi, the EC50 amounted to 25.6 µM.
Regarding `COc1ccc(C[C@H](N[C@@H](c2ccccc2)C(F)(F)F)C(=O)N[C@@H](C#N)Cc2ccccc2)cc1`, the Ki is 0.398 µM at Cruzipain [1] and 0.631 µM on Procathepsin L. Further, in the data set on Trypanosoma cruzi, the outcome was inactive. This molecule also had a logKw in data set [2] of 2.7.
As to `COc1ccc(C[C@H](N[C@H](c2ccccc2)C(F)(F)F)C(=O)NC2(C#N)CC2)cc1`, affinity on Cruzipain [1] was put at a Ki of 7.94 µM. This molecule gave a logKw in data set [2] of 1.5. Also, the V0 in data set [3] worked out at 3.17 RFU/s.
`N#CC1(NC(=O)[C@H](Cc2ccccc2)N[C@@H](c2ccc(Br)cc2)C(F)(F)F)CC1`: the figures for the Ki on Cruzipain [1] and at Procathepsin L were 2 µM and 0.251 µM, respectively. Moreover, the result in the data set on Trypanosoma cruzi was inactive. The molecule further displayed a logKw in data set [2] of 1.7. Further, the V0 in data set [3] was 3.6 RFU/s.
Take `COc1ccc(C[C@H](N[C@@H](c2ccccc2)C(F)(F)F)C(=O)NC2(C#N)CC2)cc1`: affinity at Cruzipain [1] was put at a Ki of 3.98 µM. Further, the outcome in the data set on Trypanosoma cruzi was inactive. This molecule also gave a logKw in data set [2] of 1.4. Further, the V0 in data set [3] stood at 3.56 RFU/s.
On to `COc1ccc(C[C@H](N[C@H](c2ccccc2)C(F)(F)F)C(=O)N[C@@H](C#N)Cc2ccccc2)cc1`, for which the Ki at Cruzipain [1] and on Procathepsin L was greater than 10 µM each time. The outcome with Trypanosoma cruzi was inactive.
Turning to `N#CC1(NC(=O)[C@H](Cc2ccccc2)N[C@@H](c2ccccc2)C(F)(F)F)CC1`, the figures for the Ki on Cruzipain [1] and on Procathepsin L were 1 µM and 0.158 µM, respectively. In the data set with Trypanosoma cruzi, the result was inactive. Also, in data set [2], the logKw is 1. Besides, in data set [3], the V0 worked out at 2.18 RFU/s.
As to `CC(C)C[C@H](N[C@@H](c1ccc(-c2ccc(F)cc2)cc1)C(F)(F)F)C(=O)NC1(C#N)CC1`, on Cruzipain [4], the Ki turned out to be 4.06 µM. The V0 in data set [3] amounted to 3.87 RFU/s.
Take `N#CC1(NC(=O)[C@H](Cc2c[nH]c3ccccc23)N[C@H](c2ccccc2)C(F)(F)F)CC1`: the Ki at Cruzipain [1] was greater than 10 µM; on Procathepsin L, 1 µM. Also, in the data set on Trypanosoma cruzi, the EC50 came out at 11.5 µM. For the same molecule, in data set [5], the CC50 stood at 33 µM.
On to `O=C(O)[C@H](Cc1c[nH]c2ccccc12)N[C@H](c1cccc(Cl)c1)C(F)(F)F`, for which the inhibition constant (Ki) at Cruzipain [4] amounted to 0.168 µM. In data set [3], the V0 is 4.15 RFU/s.
As to `CC(C)C[C@H](N[C@@H](c1ccccc1)C(F)(F)F)C(=O)NC1(C#N)CC1`, the Ki on Cruzipain [1] is 0.0398 µM. Moreover, in the data set with Trypanosoma cruzi, the result was inactive.
Turning to `CC(C)C[C@H](N[C@@H](c1ccc(-c2cncnc2)cc1)C(F)(F)F)C(=O)N[C@H](C#N)Cc1ccccc1`, the Ki is 0.00158 µM at Cruzipain [1] and 0.0251 µM on Procathepsin L. Besides, the result in the data set on Trypanosoma cruzi was inactive. Further, the V0 in data set [3] was 2.91 RFU/s.
`N#CC1(NC(=O)[C@H](Cc2ccccc2)NC(=O)c2ccccc2)CC1` gave a Ki at Cruzipain [1] of 0.316 µM.
As for `CC(C)C[C@H](N[C@@H](c1ccccc1)C(F)(F)F)C(=O)N[C@H](C#N)Cc1ccccc1`, the Ki on Cruzipain [1] was 0.00158 µM; at Procathepsin L, 0.00501 µM. Also, in the data set with Trypanosoma cruzi, the result was inactive. In addition, in data set [2], the logKw stood at 2.3.
For `CC(C)C[C@H](N[C@H](c1ccc(-c2ccc(F)cc2)cc1)C(F)(F)F)C(=O)NC1(C#N)CC1`, in that order: 0.0794 µM, 1 µM, “inactive” and 2.8.
As for `COc1ccc(C[C@H](N[C@@H](c2ccccc2)C(F)(F)F)C(=O)O)cc1`, at Cruzipain [4], the Ki was found to be 0.0388 µM. Also, in data set [3], the V0 came to 3.85 RFU/s.
`N#C[C@@H](Cc1ccccc1)NC(=O)[C@H](Cc1ccccc1)N[C@@H](c1ccccc1)C(F)(F)F`: the inhibitory constant (Ki) was 2.51 µM at Cruzipain [1] and 0.631 µM on Procathepsin L. Moreover, the outcome with Trypanosoma cruzi was inactive. Besides, in data set [2], the logKw is 2.6.
The molecule `CC(C)C[C@H](N[C@H](c1ccc(-c2ccccc2)cc1)C(F)(F)F)C(=O)N[C@H](C#N)Cc1ccccc1` gave a Ki at Cruzipain [1] of 0.251 µM. For the same molecule, in the data set on Trypanosoma cruzi, the outcome was inactive. The logKw in data set [2] was 3.1.
`N#CC1(NC(=O)[C@H](Cc2ccccc2)N[C@H](c2cccc(Cl)c2)C(F)(F)F)CC1` showed a Ki at Cruzipain [1] of 3.16 µM. In the data set on Trypanosoma cruzi, the result was inactive. In data set [2], this molecule yielded a logKw of 1.7. For the same molecule, the V0 in data set [3] was 5.81 RFU/s.
Turning to `COc1ccc(C[C@H](N[C@H](c2ccccc2)C(F)(F)F)C(=O)N[C@H](C#N)Cc2ccccc2)cc1`, the Ki on Cruzipain [1] is 3.98 µM; on Procathepsin L, 1.58 µM. Also, the result in the data set with Trypanosoma cruzi was inactive. In data set [2], the logKw came to 2.7.
